# Measured values gathered from unrelated publications.
# pIC50, pKd: −log10 of the molar value.
# CDK2 with cyclin A: Cyclin-dependent kinase 2, with cyclin A (CDK2, Homo sapiens, UniProt P24941)
# CDK2: Cyclin-dependent kinase 2 (CDK2, Homo sapiens, UniProt P24941)
# CDK2 with cyclin E: Cyclin-dependent kinase 2, with cyclin E (CDK2, Homo sapiens, UniProt P24941)
# CDK2 with cyclin E1: Cyclin-dependent kinase 2, with cyclin E1 (CDK2, Homo sapiens, UniProt P24941)
Structure (SMILES),target,read-out,action,technique,endpoint,result
CN1CCC(c2c(O)cc(O)c3c(=O)cc(-c4ccccc4)oc23)C(O)C1 (centres unmarked),CDK2 with cyclin A,enzyme activity,inhibitor,,pIC50,6.71
COc1cccc(OC)c1CNC(=O)c1ccc2c(c1)C(=NNc1ccc(S(N)(=O)=O)cc1)C(=O)N2,CDK2,binding,,,pKd,7.65
CN(C)CCNc1nc2ccccc2c2[nH]c3ccccc3c12,CDK2 with cyclin E,enzyme activity,inhibitor,radiometric,pIC50,4.15
O=c1cc(-c2ccccc2)oc2ccc3ccccc3c12,CDK2 with cyclin E1,enzyme activity,inhibitor,ADP detection,pIC50,< 5.00
O=S(=O)(/C=C/c1ccc(C(F)(F)F)cc1)c1ccc(-c2csc(-c3ccccc3)n2)cc1,CDK2,enzyme activity,inhibitor,mobility shift,pIC50,4.59
C=CC(=O)Nc1ccc(N2CCC[C@@H](Nc3ncc(Cl)c(-c4c[nH]c5ccccc45)n3)C2)c(F)c1,CDK2 with cyclin A,enzyme activity,inhibitor,FRET,pIC50,5.40
CN(C)CCNS(=O)(=O)c1ccc(N/C=C2\C(=O)Nc3ccccc32)cc1,CDK2,binding,,,pKd,5.97
CN(C)CCNC1=Nc2ccccc2-c2[nH]c3ccccc3c2C1,CDK2 with cyclin E,enzyme activity,inhibitor,radiometric,pIC50,4.14
C=CC(=O)Nc1ccc(O[C@@H]2CCC[C@@H](Nc3ncc(Cl)c(-c4c[nH]c5ccccc45)n3)C2)cc1,CDK2 with cyclin A,enzyme activity,inhibitor,FRET,pIC50,< 5.00
COc1c(C(=O)/C=C(\O)c2ccccc2)ccc2occc12,CDK2 with cyclin E1,enzyme activity,inhibitor,ADP detection,pIC50,< 4.00
O=C(Nc1cc(C2CCCCC2)[nH]n1)c1ccc(Br)cc1,CDK2,thermal stability,,DSF,pKd,< 4.00
Cc1cc(Nc2cc3ncccc3c(N[C@@H]3C[C@H]4CC[C@@H](C3)N4CCC#N)n2)n[nH]1,CDK2,binding,,competition with immobilised ligand,pKd,6.12
c1ccc(CNc2ncnc3nc[nH]c23)cc1,"Cyclin-dependent kinase 2, with cyclin A (CDK2, Homo sapiens, UniProt P24941, F80G)",enzyme activity,inhibitor,radiometric,pIC50,~6.00
OCc1c(-c2ccc(F)cc2)nc2sc3c(n12)CCCC3,CDK2,enzyme activity,inhibitor,mobility shift,pIC50,4.72
